Measured values: ChEMBL document CHEMBL5046274, “Identification and Optimization of Novel Small-Molecule Cas9 Inhibitors by Cell-Based High-Throughput Screening” (J Med Chem, 2022)
pIC50: −log10 of the molar value. One block for each compound: values may come before it. Activity calls are given as the source filed them. The rule behind the calls is not given here.

How the values were obtained:
[1] = Inhibition of Streptococcus pyogenes Cas9 by Cas9 cleavage assay
Summary of the method: (§1)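 Recombinant SpyCas9 (5 nM) preincubated with compound in DMSO (final 5% v/v) for 15 min at 37 °C in PBS + 10 mM MgCl2 + 0.02% Triton X-100. Then 6 nM preformed crRNA/tracrRNA gRNA for 5 min, then 1 nM PCR-amplified target DNA for 30 min. Quenched with proteinase K, run on a 1% agarose gel, bands quantified by densitometry. Run in triplicate; IC50 from a four-parameter logistic fit.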

Streptococcus pyogenes [2] = assay: Inhibition of Streptococcus pyogenes Cas9 at 200 microM by Cas9 cleavage assay; summary of the method: as §1
Streptococcus pyogenes [3] = assay: Inhibition of Streptococcus pyogenes Cas9 at 500 microM by Cas9 cleavage assay; summary of the method: as §1
Streptococcus pyogenes [4] = assay: Inhibition of Streptococcus pyogenes Cas9 assessed as inhibition of Csp9:gRNA complex formation at 200 to 500 uM; conditions: dose 200-500 µM
Streptococcus pyogenes [5] = assay: Binding affinity to Streptococcus pyogenes Cas9 by 1D 1H-NMR-WaterLOGSY spectrum analysis
Summary of the method: (§2)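 NMR ligand-binding on apo-SpyCas9 with standard pulse sequences. For WaterLOGSY, bound ligands give signals of opposite (negative) phase to non-binders. Alanine is added to the cocktail at the ligand concentration as a phasing reference.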

Streptococcus pyogenes [6] = assay: Binding affinity to Streptococcus pyogenes Cas9 by 1H-19F-(CPMG)-NMR analysis; summary of the method: as §2
Streptococcus pyogenes [7] = assay: Inhibition of Streptococcus pyogenes Cas9 assessed as inhibition of Csp9:gRNA complex formation
Streptococcus pyogenes [8] = assay: Inhibition of Streptococcus pyogenes Cas9 assessed as inhibition of Csp9:gRNA complex formation at 200 uM by EMSA assay
Summary of the method: (§3)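 EMSA in PBS + 10 mM MgCl2 + 0.02% Triton X-100. Compound incubated with 200 nM apo-SpyCas9 for 5 min at 37 °C, then 200 nM Atto550-labelled crRNA/tracrRNA gRNA added for 15 min. Complexes resolved on a 6% TBE gel and visualised by fluorescence.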

Streptococcus pyogenes [9] = assay: Inhibition of Streptococcus pyogenes apo-Cas9 assessed as inhibition of Csp9:gRNA complex formation at 10 to 200 uM by EMSA assay; conditions: dose 10-200 µM; summary of the method: as §3

pIC50 [1]: 4.55
Compound: CC1CCN(C(=O)c2cccc(-c3ccc(C(F)(F)F)cc3)c2)CC1

pIC50 [1]: 4.85
Compound: Cc1cc(NS(=O)(=O)c2cccc(-c3ccc(Cl)c(Cl)c3)c2)no1

pIC50 [1]: 3.65
Compound: Cc1cc(NS(=O)(=O)c2ccc(-c3cccc(C(=O)N4CCC(C)CC4)c3)cc2)no1

pIC50 [1]: 4.55
Compound: CC1CCN(C(=O)c2cccc(-c3ccccc3)c2)CC1

pIC50 [1]: 3.89
Compound: Cc1cc(NS(=O)(=O)c2cccc(-c3ccccc3)c2)no1

pIC50 [1]: 3.72
Compound: Cc1cc(NS(=O)(=O)c2ccc(-c3ccccc3)cc2)no1

Activity (Streptococcus pyogenes [2]): inactive
Compound: Cc1ccnc(NS(=O)(=O)c2cc(-c3nc(C)c(C(=O)N4CCC(C)CC4)s3)n(C)c2C)c1

Activity (Streptococcus pyogenes [3]): Active
pIC50 [1]: 3.61
inhibition (Streptococcus pyogenes [4]): Active
Compound: Cc1cc(NS(=O)(=O)c2cc(-c3nc(C)c(C(=O)N4CCC(C)CC4)s3)n(C)c2C)no1

pIC50 [1]: 5.15
Activity (Streptococcus pyogenes [5]): Active
Activity (Streptococcus pyogenes [6]): Active
inhibition (Streptococcus pyogenes [7]): Active
inhibition (Streptococcus pyogenes [8]): Active
inhibition (Streptococcus pyogenes [9]): Active
Compound: Cc1cc(NS(=O)(=O)c2cc(-c3ccc(Cl)c(Cl)c3)cc(C(F)(F)F)c2)no1

Activity (Streptococcus pyogenes [3]): Active
Compound: Oc1c(C(c2ccccn2)N2CCC(Cc3ccccc3)CC2)cc(Cl)c2cccnc12 (configuration not stated)
